# Measurements pooled from the literature.
# Each line is one published result; the experiments were not run side by side.
# SLC6A3: Sodium-dependent dopamine transporter (SLC6A3, Homo sapiens, UniProt Q01959)
# DRD3: D(3) dopamine receptor (DRD3, Homo sapiens, UniProt P35462)
# CA12: Carbonic anhydrase 12 (CA12, Homo sapiens, UniProt O43570)
SMILES,target,assay,measurement,result
CCOC(=O)[C@@]12C[C@@H]1[C@@H](n1ccc3c(NCCCCc4ccccc4)nc(C#Cc4ccccc4)nc31)[C@H](O)[C@@H]2O,SLC6A3,"ligand displacement, radioligand",Ki,8000 nM
Cc1[nH]c(C)c(S(=O)(=O)Nc2cc(Cl)cc(Cl)c2Cl)c1C(=O)N1CCC(F)(F)C1,DRD3,"G protein activation, antagonist, BRET",IC50,14.8 µM
O=C(OC1CCCCC1)c1ccc(=O)oc1,CA12,"enzyme activity, inhibitor, stopped-flow",Ki,3120 nM
OC[C@@]12C[C@@H]1[C@@H](n1cnc3c(NCCCCCCc4ccccc4)nc(I)nc31)[C@H](O)[C@@H]2O,SLC6A3,"ligand displacement, radioligand",Ki,890 nM
OCc1ccccc1O[C@@H]1O[C@H](CO)[C@@H](O)[C@H](O)[C@H]1O,"Taste receptor type 2 member 16 (TAS2R16, Homo sapiens, UniProt Q9NYV7)","inositol phosphate, agonist, TR-FRET",EC50,13 mM
Cc1[nH]c(C)c(S(=O)(=O)Nc2ccc(C(F)(F)F)c(Cl)c2)c1C(=O)N1CC[C@@H](F)C1,DRD3,"β-arrestin recruitment, antagonist",IC50,5.1 µM
C#CCOC(=O)c1ccc(=O)oc1,CA12,"enzyme activity, inhibitor, stopped-flow",Ki,76300 nM
Cc1[nH]c(C)c(S(=O)(=O)Nc2ccc(C(F)(F)F)c(Cl)c2)c1C(=O)N1C[C@@H](F)[C@H](F)C1 (relative stereo),DRD3,"G protein activation, antagonist, BRET",IC50,0.58 µM
CCOC(=O)c1ccc(=O)oc1,CA12,"enzyme activity, inhibitor, stopped-flow",Ki,92600 nM
OC[C@@]12C[C@@H]1[C@@H](n1cnc3c(N[C@@H](C4CCC4)C4CC4)nc(C#Cc4ccc(Cl)s4)nc31)[C@H](O)[C@@H]2O,SLC6A3,"ligand displacement, radioligand",Ki,890 nM
O=C(Oc1ccc(Cl)cc1)c1ccc(=O)oc1,CA12,"enzyme activity, inhibitor, stopped-flow",Ki,76300 nM
CNC(=O)[C@@]12C[C@@H]1[C@@H](n1cnc3c(Nc4ccccc4)nc(C#Cc4ccc(Cl)s4)nc31)[C@H](O)[C@@H]2O,SLC6A3,"ligand displacement, radioligand",Ki,1600 nM
Cc1[nH]c(C)c(S(=O)(=O)Nc2ccc(C(F)(F)F)c(Cl)c2)c1C(=O)N(C)CC(F)(F)F,DRD3,"G protein activation, antagonist, BRET",IC50,4.6 µM
O=C(Oc1ccc(Br)cc1)c1ccc(=O)oc1,CA12,"enzyme activity, inhibitor, stopped-flow",Ki,910 nM
CCN(C)C(=O)c1c(C)[nH]c(C)c1S(=O)(=O)Nc1ccc(C(F)(F)F)c(Cl)c1,DRD3,"G protein activation, antagonist, BRET",IC50,13 µM
N#CSCc1cc(=O)oc2cc(O)ccc12,CA12,"enzyme activity, inhibitor, stopped-flow",Ki,23.6 nM
Cc1[nH]c(C)c(S(=O)(=O)Nc2ccc(C(F)(F)F)c(Cl)c2)c1C(=O)NCC(F)(F)F,DRD3,"G protein activation, antagonist, BRET",IC50,4 µM
CCOC(=O)[C@@]12C[C@@H]1[C@@H](n1cnc3c(NCCO)nc(C#Cc4ccc(Cl)s4)nc31)[C@H](O)[C@@H]2O,SLC6A3,"ligand displacement, radioligand",EC50,0.00097 mM
